Experiments:
[1] = Half life in Lewis rat at 1 mg/kg, po measured at 4 to 72 hrs; assay type: ADME, organism-based; conditions: in vivo, time 4-72 hrs
Outline: (§1)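 Half-life estimated from oral-dosing blood PK profiles in Lewis rats sampled at four time points: 4, 24, 48 and 72 h.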

[2] = Cardiotoxicity in human iPSC derived cardiomyocytes assessed as change in heart rate at 10 nM measured over 2 hrs by multi-electrode array relative to control; assay type: toxicity, cell-based; conditions: stem cell-derived cardiomyocyte, 0.01 µM
Outline: (§2)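 Phosphate metabolite of each compound prepared and tested on cultured human induced pluripotent stem cell-derived cardiomyocytes at 1 and 10 nM; beat rate change averaged over three or more replicates per concentration unless noted (some n = 2).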

[3] = Reduction in circulating lymphocytes count in Lewis rat at 1 mg/kg, po measured at 24 hrs by hematology analyzer based analysis; assay type: organism-based; set-up: scale not given: the % may be the effect or the level left; conditions: in vivo
Outline: (§3)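 Lewis rats (n = 2−4) dosed orally at 0.5, 1, 2 or 5 mg/kg; blood parent and phosphate metabolite concentrations and lymphocyte counts taken 4 and 24 h post-dose; phosphate-to-parent ratio from 24 h levels; significance versus vehicle by ANOVA with Dunnett's test.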

[4] = Drug concentration in Lewis rat blood assessed as concentration of parent compound at 1 mg/kg, po measured at 4 hrs by LC-MS/MS analysis; assay type: ADME, organism-based; conditions: Lewis, blood, read-out: Ct; outline: as §3
Rattus norvegicus [5] = test: Reduction in circulating lymphocytes count in Lewis rat at 1 mg/kg, po measured at 4 hrs by hematology analyzer based analysis; assay type: functional; set-up: scale not given: the % may be the effect or the level left; outline: as §3
[6] = Cardiotoxicity in human iPSC derived cardiomyocytes assessed as change in heart rate at 1 nM measured over 2 hrs by multi-electrode array relative to control; assay type: toxicity, cell-based; conditions: stem cell-derived cardiomyocyte, 0.001 µM; outline: as §2
[7] = Drug metabolism in Lewis rat blood assessed as concentration of parent compound at 1 mg/kg, po measured at 24 hrs by LC-MS/MS analysis; assay type: ADME, organism-based; conditions: read-out: Ct; for concentration at 24 h: Lewis, blood; outline: as §3
[8] = Drug metabolism in Lewis rat blood assessed as phosphate ester metabolite to parent ratio at 1 mg/kg, po measured at 24 hrs by LC-MS/MS analysis; conditions: in vivo
[9] = Drug metabolism in Lewis rat blood assessed as parent compound concentration at 0.5 mg/kg, po measured at 4 hrs by LC-MS/MS analysis; assay type: ADME, organism-based; conditions: Lewis, blood, read-out: Ct; outline: as §3
[10] = Reduction in circulating lymphocytes count in Lewis rat at 0.5 mg/kg, po measured at 24 hrs by hematology analyzer based analysis; assay type: ADME, organism-based; set-up: scale not given: the % may be the effect or the level left; conditions: in vivo; outline: as §3
[11] = Reduction in circulating lymphocytes count in Lewis rat at 0.5 mg/kg, po measured at 4 hrs by hematology analyzer based analysis; assay type: ADME, organism-based; set-up: scale not given: the % may be the effect or the level left; conditions: in vivo; outline: as §3
[12] = Drug metabolism in Lewis rat blood assessed as parent compound concentration at 0.5 mg/kg, po measured at 24 hrs by LC-MS/MS analysis; assay type: ADME, organism-based; conditions: Lewis, blood, read-out: Ct; outline: as §3
Rattus norvegicus [13] = test: Reduction in circulating lymphocytes count in Lewis rat at 2 mg/kg, po measured at 4 hrs by hematology analyzer based analysis; assay type: functional; set-up: scale not given: the % may be the effect or the level left
Outline: (§4)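 Lewis rats (n = 2−4) dosed orally; whole-blood lymphocyte counts taken 4 h and 24 h after dosing and reduction expressed versus vehicle-treated rats. Significance by ANOVA with Dunnett's test (p < 0.05 vs vehicle). Blood levels of parent and phosphate metabolite measured at the same time points in this PK/PD screen.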

[14] = Pulmonary toxicity in Lewis rat assessed as fold elevation of BAL protein content at 2 mg/kg, po by chemistry analyzer based analysis relative to control; assay type: organism-based; conditions: in vivo
Outline: (§5)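 Lewis rats dosed orally; bronchoalveolar lavage protein measured at study end, expressed as fold over vehicle control.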

[15] = Drug concentration in Lewis rat blood assessed as concentration of parent compound at 2 mg/kg, po measured at 24 hrs by LC-MS/MS analysis; assay type: ADME, organism-based; conditions: in vivo, read-out: Ct; outline: as §3
[16] = Drug concentration in Lewis rat blood assessed as concentration of parent compound at 2 mg/kg, po measured at 4 hrs by LC-MS/MS analysis; assay type: ADME, organism-based; conditions: read-out: Ct; for concentration at 4 h: Lewis, blood; for concentration: in vivo, 2 mg/kg, 4 h; outline: as §3
[17] = Reduction in circulating lymphocytes count in Lewis rat at 2 mg/kg, po measured at 24 hrs by hematology analyzer based analysis; assay type: Functional, organism-based; set-up: scale not given: the % may be the effect or the level left; conditions: in vivo; outline: as §4
[18] = Ratio of drug metabolism in Lewis rat blood assessed as phosphate ester metabolite to parent drug at 2 mg/kg, po measured at 24 hrs by LC-MS/MS analysis; assay type: ADME, organism-based; conditions: in vivo; outline: as §3
[19] = Half life in Lewis rat at 2 mg/kg, po measured at 4 to 72 hrs; assay type: ADME, organism-based; conditions: in vivo, time 4-72 hrs; for half-life: Lewis; for t1/2: 2 mg/kg; outline: as §1
[20] = Pulmonary toxicity in Lewis rat assessed as fold elevation of BAL protein content at 10 mg/kg, po by chemistry analyzer based analysis relative to control; assay type: organism-based; conditions: in vivo, 2 mg/kg, in the assay text read “2 mg/kg” for “10 mg/kg”; outline: as §5
[21] = Pulmonary toxicity in Lewis rat assessed as fold elevation of BAL protein content at 1 mg/kg, po by chemistry analyzer based analysis relative to control; assay type: organism-based; conditions: in vivo; outline: as §5

Row | Compound | Activity [2] [%] | Activity [6] [%] | fold change (FC) [14] | concentration [15] [nM] | concentration at 4 h [16] [nM] | Activity [17] [%] | Ratio [18] | Activity (Rattus norvegicus [13]; 2 mg/kg, 4 h) [%] | other results
1 | CCC/C=C/CC1CCc2cc([C@H]3CC[C@](N)(CO)C3)ccc2C1 (single isomer, unassigned) | -23 | -9.6 | – | – | – | – | – | – | half-life [1]: 62 h; Activity [3]: 62%; concentration at 4 h [4]: 31 nM; Activity (Rattus norvegicus [5]): 10%; concentration at 24 h [7]: 51 nM; Ratio [8]: 2.3
2 | CCCSCCC1CCc2cc([C@H]3CC[C@](N)(CO)C3)ccc2C1 (single isomer, unassigned) | -61 | -26 | – | – | – | – | – | – | concentration at 4 h [9]: 43 nM; Activity [10]: 60%; Activity [11]: 0%; concentration at 24 h [12]: 20 nM
3 | CCC/C=C\CC1CCc2cc([C@H]3CC[C@](N)(CO)C3)ccc2C1 (single isomer, unassigned) | -25 | -11 | – | – | – | – | – | – | half-life [1]: 59 h; Activity [3]: 71%; concentration at 4 h [4]: 10 nM; Activity (Rattus norvegicus [5]): 13%; concentration at 24 h [7]: 14 nM; Ratio [8]: 8.6
4 | CCCCSCC1CCc2cc([C@H]3CC[C@](N)(CO)C3)ccc2C1 (single isomer, unassigned) | -25 | -14 | 1.1 | 110 | 138 | 44 | 0.23 | – | Activity (Rattus norvegicus [13]): 20%
5 | COCCCCCC1CCc2cc([C@H]3CC[C@](N)(CO)C3)ccc2C1 (single isomer, unassigned; 23) | -40 | -20 | 1.9 | 51 | 129 | 81 | 8.2 | – | Activity (Rattus norvegicus [13]): 78%; half-life [19]: 15 h
6 | COCCCCC1CCc2cc([C@H]3CC[C@](N)(CO)C3)ccc2C1 (stereo in doubt; 13a) | – | – | – | 110 | 300 | 87 | 1.4 | 78 | fold change (FC) [20]: 1.7
7 | COCCCCC1CCc2cc([C@H]3CC[C@](N)(CO)C3)ccc2C1 (stereo in doubt; 13b) | -29 | -15 | – | 78 | – | 78 | 0.77 | 65 | concentration [16]: 271 nM; half-life [19]: 16 h; fold change (FC) [20]: 2.1
8 | COCCCC1CCc2cc([C@H]3CC[C@](N)(CO)C3)ccc2C1 (stereo in doubt; 22b) | -25 | -20 | 1.6 | 86 | – | 66 | 0.9 | 62 | concentration [16]: 215 nM; t1/2 [19]: 14 h
9 | COCCCCCCC1CCc2cc([C@H]3CC[C@](N)(CO)C3)ccc2C1 (stereo in doubt; 25a) | -32 | -16 | 1.7 | 69 | 265 | 84 | 3.9 | 70 | half-life [19]: 31 h
10 | COCCCCCCC1CCc2cc([C@H]3CC[C@](N)(CO)C3)ccc2C1 (stereo in doubt; 25b) | – | -25 | 1.2 | 295 | – | 79 | 2.5 | 45 | concentration [16]: 320 nM; t1/2 [19]: 26 h
11 | CCCCCCCOC1CCc2cc([C@H]3CC[C@](N)(CO)C3)ccc2C1 (stereo in doubt; 33a) | – | – | – | – | – | – | – | – | half-life [1]: 29 h; Activity [3]: 80%; fold change (FC) [21]: 0.85; concentration at 4 h [4]: 32 nM; Activity (Rattus norvegicus [5]; 1 mg/kg, 4 h): 13%; concentration ([7]; in vivo, 1 mg/kg, 24 h, 1 mg/kg, 24 h): 54 nM
